Active and inactive are the calls of the source. No cut-off for these calls is given here.
Columns and labels:
[1] = target: T1, Receptor-type tyrosine-protein kinase FLT3 (Mus musculus) (UniProt Q00342); assay: (§1) Inhibition of FLT3 in Balb/c mouse BMDCs assessed as suppression of FLT3L-induced pDC formation measured as upper right quadrant cells level treated on day 9 post 9 days of FLT3L-stimulation measured after 24 hrs by CD11c PerCP and CD45R/B220 FITC staining based flow cytometric analysis (reference value: 14.9%); design: scale not given: the % may be the effect or the level left
T1 sequence (whole entry): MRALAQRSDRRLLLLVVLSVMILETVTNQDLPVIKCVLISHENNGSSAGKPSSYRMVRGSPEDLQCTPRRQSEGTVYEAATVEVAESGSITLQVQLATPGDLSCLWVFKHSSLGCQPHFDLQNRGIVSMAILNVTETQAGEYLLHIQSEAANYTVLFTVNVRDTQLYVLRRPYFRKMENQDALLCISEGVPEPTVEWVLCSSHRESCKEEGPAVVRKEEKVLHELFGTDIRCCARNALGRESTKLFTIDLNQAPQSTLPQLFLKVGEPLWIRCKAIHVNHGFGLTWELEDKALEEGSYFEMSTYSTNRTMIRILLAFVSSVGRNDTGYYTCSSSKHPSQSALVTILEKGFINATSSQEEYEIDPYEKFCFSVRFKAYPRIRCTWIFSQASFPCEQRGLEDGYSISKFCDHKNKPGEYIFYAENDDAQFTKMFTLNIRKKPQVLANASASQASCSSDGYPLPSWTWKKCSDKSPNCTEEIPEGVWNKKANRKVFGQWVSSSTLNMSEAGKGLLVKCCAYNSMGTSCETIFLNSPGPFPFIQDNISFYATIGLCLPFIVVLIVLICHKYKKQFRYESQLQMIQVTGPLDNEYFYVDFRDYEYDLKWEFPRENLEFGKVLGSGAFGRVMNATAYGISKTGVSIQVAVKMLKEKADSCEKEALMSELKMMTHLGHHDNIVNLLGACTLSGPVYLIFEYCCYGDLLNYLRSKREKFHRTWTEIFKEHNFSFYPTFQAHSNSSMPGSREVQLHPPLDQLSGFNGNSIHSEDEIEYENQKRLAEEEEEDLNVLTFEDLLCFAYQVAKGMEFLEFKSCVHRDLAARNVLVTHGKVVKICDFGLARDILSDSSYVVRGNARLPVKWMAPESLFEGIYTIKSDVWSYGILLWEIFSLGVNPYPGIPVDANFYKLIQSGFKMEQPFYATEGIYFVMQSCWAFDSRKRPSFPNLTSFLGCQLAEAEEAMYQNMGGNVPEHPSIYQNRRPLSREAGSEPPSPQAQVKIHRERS
Summary of the method: (§2)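 BALB/c bone marrow cells were cultured at 1×10^6/ml with FLT3L in supplemented RPMI-1640 for 9 days. Compound in DMSO or 0.1% DMSO was added on day 9 for 24 h. Cells were stained for 30 min with CD11c PerCP plus B220 FITC (pDC: CD11c+ B220+) or MHC II FITC (mDC: CD11c+ MHC II+), then analysed by flow cytometry. Three independent experiments.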

[2] = target: T1, Receptor-type tyrosine-protein kinase FLT3 (Mus musculus); assay: as §1, with “mDC” for “pDC”, “lower” for “upper”, “I-A/I-E (MHC class II)” for “CD45R/B220”, “3.49%)” for “14.9%)”; design: scale not given: the % may be the effect or the level left; summary of the method: as §2
BMDC = assay: Decrease in IFN-gamma level in Balb/c mouse BMDCs at 10 nM treated on day 9 post 9 days of FLT3L-stimulation measured after 12 hrs by ELISA; assay type: functional, cell-based
Summary of the method: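 BALB/c bone marrow cells were plated at 1×10^6/ml in RPMI-1640 with 10% FCS, 10^-4 M 2-ME, pyruvate, antibiotics and FLT3L for 9 days. On day 9, compound in DMSO or 0.1% DMSO was added. After 12 h, supernatant IFN-γ and IL-23 were measured by ELISA. Three independent experiments.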

[3] = target: T1, Receptor-type tyrosine-protein kinase FLT3 (Mus musculus); assay: Inhibition of FLT3 in mouse BMDCs assessed as suppression of STAT3 phosphorylation at 10 and 100 nM treated on day 9 post 9 days of FLT3L-stimulation measured after 1 hr by Western blot analysis
Summary of the method: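 Bone marrow cells were cultured 9 days with FLT3L in supplemented RPMI-1640, then exposed to compound or 0.1% DMSO for 1 h on day 9. Whole cells were lysed and immunoblotted with rabbit antibodies to STAT3, STAT5, pSTAT3 and pSTAT5. Three independent experiments.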

Mus musculus [4] = species on record: Mus musculus; assay: Antipsoriatic activity in K14-VEGF transgenic mouse model of psoriasis assessed as reduction in epidermal thickness at 0.05% applied tropically over lesion for continuous 29 days by H and E staining method relative to vehicle control; assay type: functional, organism-based
Summary of the method: (§3)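 Homozygous K14-VEGF mice, 3–4 months old, with moderate to serious psoriasis; n=3 per group. Cream with 0.05% compound or vehicle cream smeared on lesions. Head and neck tissue sections taken after 29 days of treatment and HE-stained. Baker pathological score from 5 random fields, given as mean and SD. Epidermal thickness from 8 random fields, given as mean ± SEM.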

Mus musculus [5] = species on record: Mus musculus; assay: Antipsoriatic activity in K14-VEGF transgenic mouse model of psoriasis assessed as reduction in infiltrated lymphocytes at 0.05% applied tropically over lesion for continuous 29 days by H and E staining method relative to vehicle control; assay type: functional, organism-based; summary of the method: as §3
Mus musculus [6] = species on record: Mus musculus; assay: Antipsoriatic activity in K14-VEGF transgenic mouse model of psoriasis assessed as lower left quadrant DC cells expressing FLT3 and CD11c in psoriatic plaque lesion at 0.05% applied tropically over lesion for continuous 29 days by flow cytometric analysis (reference value: 72.7%); assay type: functional
Mus musculus [7] = species on record: Mus musculus; assay: Antipsoriatic activity in K14-VEGF transgenic mouse model of psoriasis assessed as lower right quadrant DC cells expressing FLT3 and CD11c in psoriatic plaque lesion at 0.05% applied tropically over lesion for continuous 29 days by flow cytometric analysis (reference value: 8.88%); assay type: functional
Mus musculus [8] = species on record: Mus musculus; assay: Antipsoriatic activity in K14-VEGF transgenic mouse model of psoriasis assessed as decrease in VEGF expression in psoriatic lesion at 0.05% applied tropically over lesion for continuous 29 days by immunohistochemical analysis relative to vehicle control; assay type: functional; design: scale not given: the % may be the effect or the level left
Summary of the method: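 K14-VEGF mice were treated topically with 0.05% cream or vehicle for 29 days, n=3 per group. Ear skin was paraffin-embedded, cut into 4-µm sections and immunostained. Staining was quantified in 5 random fields, reported as mean ± SD.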

Mus musculus [9] = species on record: Mus musculus; assay: Antipsoriatic activity in K14-VEGF transgenic mouse model of psoriasis assessed as lower left quadrant FLT3+/CD11c+/MHC-II+ mDC cells in psoriatic plaque lesion at 0.05% applied tropically over lesion for continuous 29 days by flow cytometric analysis (reference value: 0%)
Mus musculus [10] = species on record: Mus musculus; assay: Antipsoriatic activity in K14-VEGF transgenic mouse model of psoriasis assessed as lower left quadrant FLT3+/CD11c+/B220+ pDC cells in psoriatic plaque lesion at 0.05% applied tropically over lesion for continuous 29 days by flow cytometric analysis (reference value: 63.7%)
Mus musculus [11] = species on record: Mus musculus; assay: Antipsoriatic activity in K14-VEGF transgenic mouse model of psoriasis assessed as lower left quadrant FLT3+/CD11c+/MHC-II+ mDC cells in psoriatic plaque lesion at 0.05% applied tropically over lesion for continuous 29 days by flow cytometric analysis (reference value: 35.2%)

Activity [1]: 7.84%
Activity [2]: 5.15%
inhibition [3]: Active
SMILES: CC(C)(C)c1cc(NC(=O)Nc2ccc(Oc3ncnc4[nH]ncc34)c(F)c2)no1
inhibition (BMDC): Active
Activity (Mus musculus [4]): Active
Activity (Mus musculus [5]): Active
Activity (Mus musculus [6]): 89.5%
Activity (Mus musculus [7]): 2.1%
Activity (Mus musculus [8]): 90%
Activity (Mus musculus [9]): 0%
Activity (Mus musculus [10]): 89.9%
Activity (Mus musculus [11]): 8.58%

— ChEMBL document CHEMBL4428067, “Drug Discovery against Psoriasis: Identification of a New Potent FMS-like Tyrosine Kinase 3 (FLT3) Inhibitor, 1-(4-((1H-Pyrazolo[3,4-d]pyrimidin-4-yl)oxy)-3-fluorophenyl)-3-(5-(tert-butyl)isoxazol-3-yl)urea, That Showed Potent Activity in a Psoriatic Animal Model” (J Med Chem, 2016)
